In publication PMC7299178 (Angewandte Chemie (International ed. in English), 2019):

What was measured:
[1] = Micelle size in water by TEM and DLS; assay type: physicochemical
Method in brief: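 Test material was a linear-brush diblock copolymer (PMMA block plus a peptide-acrylamide/DMA brush block), self-assembled into micelles in water. Particle diameter was measured by TEM imaging, and hydrodynamic diameter by DLS. TEM images were also taken after thermolysin treatment (thermolysin cleaves the Gly–Leu amide bond of the peptide side chains).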

thermolysin = thermolysin (Bacillus thermoproteolyticus, UniProt P00800)
thermolysin, sequence (P00800 233-548, species assumed): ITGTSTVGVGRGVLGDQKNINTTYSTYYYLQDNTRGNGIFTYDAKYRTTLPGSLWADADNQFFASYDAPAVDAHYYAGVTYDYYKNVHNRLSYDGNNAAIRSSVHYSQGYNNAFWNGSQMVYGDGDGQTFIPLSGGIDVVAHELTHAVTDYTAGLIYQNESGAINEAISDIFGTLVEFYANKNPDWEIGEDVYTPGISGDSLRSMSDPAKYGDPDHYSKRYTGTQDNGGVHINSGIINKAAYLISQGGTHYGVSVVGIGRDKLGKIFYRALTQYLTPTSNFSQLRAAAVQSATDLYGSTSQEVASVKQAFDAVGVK

## PMMA90-b-poly(PepAm21-co-DMA63) [P8]
[1]; micelles in water, dynamic light scattering
  hydrodynamic diameter (DLS): 28 nm
[1]; spherical micelles assembled in water, transmission electron microscope
  micelle diameter (TEM): 24 nm
thermolysin; TEM and DLS, spherical micelles before treatment
  morphology change of micelles upon treatment with thermolysin: underwent a phase transition into a worm-like phase
thermolysin; same cleavage conditions, thermolysin pretreated with ethylenediaminetetraacetic acid, DLS
  change of particle diameter with deactivated thermolysin: no change in diameter
